The RNAGym collection of RNA variant scans (doi:10.1126/science.aae0568)
This sample holds only a part of the variants without activity.

B1: tRNA (parent)
chain: GUUCCGUUGGCGUAAUGGUAACGCGUCUCCCUCCUAAGGAGAAGACUGCGGGUUCGAGUCCCGUACGGAACG

Variants of: B1
Test: yeast fitness relative to wild type (ratio to wild type); higher = fitter; tRNA-Arg(CCU), competitive growth, 37 C, YPD
Procedure, shortened: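 Gene amplicons from the start population and from each of six end populations were read by 100-nucleotide paired-end sequencing. Those end populations came from pooled Saccharomyces cerevisiae strains carrying tRNA-Arg(CCU) gene variants at the native locus, competed in YPD at 37°C for 24 hours. Fitness relative to wild type was worked out from changes in genotype frequencies. Genotypes needed ≥ 100 starting reads, and estimates < 0.5 were set to 0.5.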

Row | Variant | yeast fitness
1 | GUUCCGUUGGCGUGAUGGAAACGCGUCUCCCUCCUAAGGAGAAGACUGCGGGUUCGAGUCCCGUACGGAACG | 0.809
2 | GUUCCGUUGGCGUGAUGGGAACGCGUCUCCCUCCUAAGGAGAAGACUGCGGGUUCGAGUCCCGUACGGAACG | 0.856
3 | GUUCCGUUGGCGUGAUGGUAACGCGUCUCCCUCCUAAGGAGAAGACUGCGGGUUCGAGUCCCGUACCGAACG | 0.763
4 | GUUCCGUUGGCGUGAUGGUAACGCGGCUCCCUCCUAAGGAGACGAAUGCGGGUUCGAGUCCCGUACGGAACG | ≤ 0.5
5 | GUUCCGUUGGCGUGAUGGUAACGCGUCCCCCUCCUAAGGAGAAGACUGCGGGUUCGAGUCUCGUACGGAACG | 0.577
6 | GUUCCGUUGGCGUGAUGGUAACGCGGCUCCCUCCUAAGGAGAAGACUGCGGGUGCGAGUCCCGUACGGUACG | ≤ 0.5
7 | GUUCCGUUGGCGUGAUGGUAACGCGCCUCCCUCCUAAGGAGAAGACUGCGGGUUCGAGUCCCGUACGGAACG | 0.879
8 | GUUCCGUUGGCGUGAUGGUAACGCGCCUCCCUCCUAGGGAGAAGACUGCGGGUUCGAGUCCCGUACAGAACG | 0.539
9 | GUUCCGUUGGCGUGAUGGUAACGCGUCUCCCUCCUAAGGAGAAGACUGCGGGUUCGAGUCCCGUACGUAUCG | ≤ 0.5
10 | GUUCCGUUGGCGUGAAGGUAACGGGUCUCCCUCCUAAGGAGAAGGCUGCGGGUUCGAGUCCAGUACGGCACG | ≤ 0.5
11 | GUUCCGUUGGCGUGAUGGUAACGCGCCUCCCUCCUAGGGAGAAGACUGCGGGUUCGAGUCCCGUACGGAACG | ≤ 0.5
12 | GUUCCGUUGGCGUGAUGGUAACGCGUCUCCCUCCUAAGGAGAAGACUGCGGGUUCGACUCCCGUCCGGAACG | 0.593
13 | GUUCCGUUGGCGUGAUGGUAACGCGGCUCCCUCCUAAGGAGAAGACUGCGGCUUCGAGUACCGUACGGAACG | 0.616
14 | GUUCCGUUGGCGUGAGGGUAACGCGUCUCCCUCCUUAGGAGAAGACUGCGGGUUCGAGUCCCGUACGCAACG | ≤ 0.5
15 | GUUCCGUUGGCGUGAUGGUAACGCGCCUCUCUCCUAAGGAGAAGACUGCGGGUUCGAGUCCCGUACGGAACG | 0.567
16 | GUUCCGUUGGCGUGACGGUAACGCGUCUCCCUCCUAAGGAGAAGACUGCGGGUUCGAGUCCCGUACGGAACG | 0.897
17 | GUUCCGUUGGCGUGAGGGUAACGCGUCUCCCUCCUAAGGAGAAGACUGCGGGUUCGAGUCCCGUACGGAACG | 0.742
18 | GUUCCGUUGGCGUGAUGGUAACGCGUCCCCCUCCUAAGGAGAAGACUGCGGGUUCGAGUCCCGUACGGAACG | 0.692
19 | GUUCCGUUGGCGUGAGGGUAACGGGCCUCCCUCCUAAGGAGAAGACGGCCGGUUCGAGUCCCGUACGGAACG | 0.515

Row | Variant | yeast fitness
20 | GUUCCGUUGGCGUGAUGGUAACGCGUCCCCCUCCUAAGGUGAAGACUGCGGGUUCGAGUCCCGUACGGAACG | 0.691
21 | GUUCCGUUGGCGUGAUGGGAACGCGUCUCCCUCCUAAGGAGAAGACUCCGGGUGCGAGUCCCGUCCGGAACG | ≤ 0.5
22 | GUUCCGUUGGCGUGAUGGUAACGCGUCUCCCUCCUAAGGAGAAGACUGCGGGUUCGACUCCCGUACGGAACG | 0.989
23 | GUUCCGUUGGCGUGAUGGUAACGCGUCUCCCUCCUAAGGAGAAGACUGCGGGUUCGAGUCCCCUACGGAACG | 0.78
24 | GUUCCGUUGGCGUGAUGGGAACGCGUCUCCCUCCUAAGGAGAAGAUUGCGGGUUCGGGUCCCGUACGGACCG | ≤ 0.5
25 | GUUCCGUUGGCGUGAUGGCAUCGCGUCUCCCUCCUAAGGAGAAGACUGCGGGUUCGAGUCCCGUACGUAACG | ≤ 0.5
26 | GUUCCGUUGGCGUGAUGGUAACGCGUCCCCCUCCUAAGGAGAAGACUGCGGGUUCGAGUCCCGUACGAAACG | ≤ 0.5
27 | GUUCCGUUGGCGUGAUGGCAACGCGUCUCCCUCCUAAGGAGAAGACUGCGGGUUCGAGACCCGUACGGAACG | ≤ 0.5
28 | GUUCCGUUGGCGUGAAGGUAACGCGUCUCCCUACUAAGGAGAAGACUGCGGGUUUGAGUCCCGUACGGAACG | 0.67
29 | GUUCCGUUGGCGUGAUGGAAACGCGUCUCCCUCUUAAGGAGAAGACUGCGGGUUCGAGUCCCGUACGGAACG | ≤ 0.5
30 | GUUCCGUUGGCGUGAUGGCUACGCGUCUCCCUCCUAAGGAGAAGACUGCGGGUUCGAGUCCCGUACGGAACG | 0.773
31 | GUUCCGUUGGCGUGAUGGUAACGCGUCUCCCUCCUAAGGAGAAGACUGCGGGUUCGAGUCCCGUACGUAACG | 0.826
32 | GUUCCGUUGGCGUGAUGGUAACGCGUCUCCCUCCUAAGGAGAAGACUGCGGGUUCGAGUCCCGUACGCAACG | 0.78
33 | GUUCCGUUGGCGUGAUGGUAACGCGCCACCCUCCUAAGGAGAAGACUGCGGGUUCGAGUCCCGUUCGGAACG | ≤ 0.5
34 | GUUCCGUUGGCGUGAUGGCAACGCGUCUCCCUCCCAAGGGGAAGACUGCGGGUUCGAGUCCCGUACGGAACG | ≤ 0.5
35 | GUUCCGUUGGCGUGAUGGCAACGCGUCUCCGUCCUAUGGAGAAGACUGCGGGUUCGAGUCCCGUUCGGAACG | ≤ 0.5
36 | GUUCCGUUGGCGUGAUGGUAACGCGCCUCCCUCCUAAGGAGAAGACUGCGGGUUCGAGUCCCGUACGAAACG | 0.557
37 | GUUCCGUUGGCGUGAGGGUAACGCGUCUGCCUCCUAAGGAGAAGACUGCGGGUUCGAAUCCCGUACGGAACG | ≤ 0.5
38 | GUUCCGUUGGCGUGAUGGUAACGCGUCGUCCUCCUAAGGAGAAGACUGUGGGUAUGAGUCCCGUACGGACCG | 0.603
